Source: ChEMBL document CHEMBL4334458, “Design, synthesis and antibacterial evaluation of novel 15-membered 11a-azahomoclarithromycin derivatives with the 1, 2, 3-triazole side chain” (Eur J Med Chem, 2019)
Values after ≈ are worked out from the molar mass of the structure shown. Active and inactive are the calls of the source. The rule behind the calls is not given here.

Experiments:
Staphylococcus aureus [1] = experiment: Antibacterial activity against erythromycin-susceptible Staphylococcus aureus ATCC 25923 incubated for 24 hrs by broth dilution method; assay type: functional; settings: ATCC 25923, 24 h
Summary of the method: (§1)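 CLSI broth microdilution in cation-adjusted Mueller-Hinton broth. Twofold dilutions spanned 0.25–128 or 0.5–256 µg/mL, with CAM and AZM as controls. Log-phase bacteria were added and incubated 24 h at 37 °C. MIC was read by turbidity as the concentration of the last clear well.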

Streptococcus pyogenes [2] = experiment: Antibacterial activity against erythromycin-susceptible Streptococcus pyogenes 1 clinical isolate incubated for 24 hrs by broth dilution method; assay type: functional; summary of the method: as §1
Escherichia coli = experiment: Antibacterial activity against penicillin-susceptible Escherichia coli ATCC 25922 incubated for 24 hrs by broth dilution method; assay type: functional; settings: ATCC 25922, 24 h; summary of the method: as §1
Pseudomonas aeruginosa = experiment: Antibacterial activity against penicillin-susceptible Pseudomonas aeruginosa ATCC 27853 incubated for 24 hrs by broth dilution method; assay type: functional; settings: ATCC 27853, 24 h; summary of the method: as §1
Bacillus subtilis = experiment: Antibacterial activity against penicillin-susceptible Bacillus subtilis ATCC 9372 incubated for 24 hrs by broth dilution method; assay type: functional; settings: ATCC 9372, 24 h; summary of the method: as §1
Staphylococcus aureus [3] = experiment: Antibacterial activity against penicillin-resistant Staphylococcus aureus ATCC 31007 incubated for 24 hrs by broth dilution method; assay type: functional; settings: ATCC 31007, 24 h
Staphylococcus aureus [4] = experiment: Antibacterial activity against methicillin-resistant Staphylococcus aureus ATCC 43300 incubated for 24 hrs by broth dilution method; assay type: functional; settings: ATCC 43300, 24 h
Streptococcus pneumoniae [5] = experiment: Antibacterial activity against erythromycin-resistant Streptococcus pneumoniae B1 expressing the ermB incubated for 24 hrs by broth dilution method; assay type: functional
Streptococcus pneumoniae [6] = experiment: Antibacterial activity against erythromycin-resistant Streptococcus pneumoniae AB11 expressing the ermB and mefA incubated for 24 hrs by broth dilution method; assay type: functional
Streptococcus pyogenes [7] = experiment: Antibacterial activity against erythromycin-resistant Streptococcus pyogenes 2 clinical isolate incubated for 24 hrs by broth dilution method; assay type: functional
[8] = Cytotoxicity against human MCF7 cells assessed as viable cells at 64 to 128 ug/ml incubated for 24 hrs by MTT assay relative to control; assay type: cell-based; settings: read-out: Activity
Summary of the method: (§2)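 MCF-7 cells were seeded at 10^4 cells/well and allowed to settle overnight. Compound was added for 24 h, with CAM as control and DMSO as vehicle control. MTT (5 mg/mL stock) was then added for 4 h at 37 °C, formazan dissolved in DMSO for 10 min, and absorbance read at 570 nm. Read-out was percent viable cells.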

Staphylococcus aureus [9] = experiment: Bactericidal activity against erythromycin-susceptible Staphylococcus aureus ATCC 25923 incubated for 24 hrs followed by re-plating on tryptic soy agar plates for 24 hrs by broth microdilution assay; assay type: functional; settings: ATCC 25923, 24 h
Summary of the method: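 Built on the broth microdilution MIC set-up (CAMH, 24 h, 37 °C). After 24 h, contents of clear wells were plated on tryptic soy agar and incubated 24 h at 37 °C. MBC was taken as the lowest concentration giving no colonies.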

Staphylococcus aureus [10] = experiment: Ratio of MBC to MIC for erythromycin-susceptible Staphylococcus aureus ATCC 25923; assay type: functional
Staphylococcus aureus [11] = experiment: Ratio of MIC for CAM to MIC for test compound for antibacterial activity against penicillin-resistant Staphylococcus aureus ATCC 31007 incubated for 24 hrs by broth dilution method; assay type: functional
Summary of the method: (§3)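 Ratio of clarithromycin MIC to compound MIC. Both MICs come from CLSI broth microdilution in cation-adjusted Mueller-Hinton broth with 2-fold dilutions, log-phase inoculum and 24 h at 37 °C, read by turbidity as the last clear well.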

Streptococcus pneumoniae [12] = experiment: Ratio of MIC for CAM to MIC for test compound for antibacterial activity against erythromycin-resistant Streptococcus pneumoniae AB11 expressing the ermB and mefA incubated for 24 hrs by broth dilution method; assay type: functional; summary of the method: as §3
Streptococcus pyogenes [13] = experiment: Ratio of MIC for CAM to MIC for test compound for antibacterial activity against erythromycin-resistant Streptococcus pyogenes 2 clinical isolate incubated for 24 hrs by broth dilution method; assay type: functional; summary of the method: as §3
Staphylococcus aureus [14] = experiment: Ratio of MIC for CAM to MIC for test compound for antibacterial activity against methicillin-resistant Staphylococcus aureus ATCC 43300 incubated for 24 hrs by broth dilution method; assay type: functional; summary of the method: as §3
Streptococcus pneumoniae [15] = experiment: Ratio of MIC for CAM to MIC for test compound for antibacterial activity against erythromycin-resistant Streptococcus pneumoniae B1 expressing the ermB incubated for 24 hrs by broth dilution method; assay type: functional; summary of the method: as §3
Streptococcus pneumoniae [16] = experiment: Bactericidal activity against erythromycin-resistant Streptococcus pneumoniae AB11 expressing the ermB and mefA incubated for 24 hrs followed by re-plating on tryptic soy agar plates for 24 hrs by broth microdilution assay; assay type: functional
Summary of the method: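 Follows the 24 h, 37 °C CAMH broth microdilution MIC plate; contents of clear wells plated onto tryptic soy agar and incubated 24 h at 37 °C; MBC taken as the lowest concentration giving no colonies.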

Streptococcus pneumoniae [17] = experiment: Ratio of MBC to MIC for erythromycin-resistant Streptococcus pneumoniae AB11 expressing the ermB and mefA; assay type: functional
Streptococcus pneumoniae [18] = experiment: Bactericidal activity against erythromycin-resistant Streptococcus pneumoniae AB11 expressing the ermB and mefA at 1 to 4 times MIC incubated for up to 9 hrs by time-kill curve assay; assay type: functional, organism-based
Streptococcus pneumoniae [19] = experiment: Bacteriostatic activity against erythromycin-resistant Streptococcus pneumoniae AB11 expressing the ermB and mefA at 1 to 4 times MIC incubated for 9 to 24 hrs by time-kill curve assay; assay type: functional, organism-based
Streptococcus pneumoniae [20] = experiment: Bacteriostatic activity against erythromycin-resistant Streptococcus pneumoniae AB11 expressing the ermB and mefA by time-kill curve assay; assay type: functional, organism-based
MCF7 = experiment: Cytotoxicity against human MCF7 cells assessed as viable cells up to 32 ug/ml incubated for 24 hrs by MTT assay; assay type: cell-based; settings: mcf7, 24 h; summary of the method: as §2

Row | Structure (SMILES) | MIC (Staphylococcus aureus [1]) [µg/mL] | MIC (Streptococcus pyogenes [2]) [µg/mL] | MIC (Escherichia coli) [µg/mL] | MIC (Pseudomonas aeruginosa) [µg/mL] | MIC (Bacillus subtilis) [µg/mL] | MIC (Staphylococcus aureus [3]) [µg/mL] | MIC (Staphylococcus aureus [4]) [µg/mL] | MIC (Streptococcus pneumoniae [5]) [µg/mL] | MIC (Streptococcus pneumoniae [6]) [µg/mL] | MIC (Streptococcus pyogenes [7]) [µg/mL] | MBC (Staphylococcus aureus [9]) [µg/mL] | Ratio (Staphylococcus aureus [10]) | MBC (Streptococcus pneumoniae [16]) [µg/mL] | Ratio (Streptococcus pneumoniae [17]) | further results
1 | COc1cccc(-n2cc(COC[C@H]3CN(C)C[C@@H](C)[C@@H](O)[C@H](C)C[C@@](C)(OC)[C@H](O[C@@H]4O[C@H](C)C[C@H](N(C)C)[C@H]4O)[C@@H](C)[C@H](O[C@H]4C[C@@](C)(OC)[C@@H](O)[C@H](C)O4)[C@@H](C)C(=O)O3)nn2)c1 | ≤ 0.25 | 0.5 (≈ 0.542 µM) | 64 (≈ 69.4 µM) | 32 (≈ 34.7 µM) | ≤ 0.25 | > 256 | > 256 | > 256 | 128 (≈ 139 µM) | 128 (≈ 139 µM) | > 128 | >512 |  |  | viability at 24 h [8]: 60%
2 | CO[C@]1(C)C[C@@H](C)[C@H](O)[C@H](C)CN(C)C[C@H](COCc2cn(-c3ccccc3)nn2)OC(=O)[C@H](C)[C@@H](O[C@H]2C[C@@](C)(OC)[C@@H](O)[C@H](C)O2)[C@H](C)[C@H]1O[C@@H]1O[C@H](C)C[C@H](N(C)C)[C@H]1O | ≤ 0.25 | 0.25 (≈ 0.28 µM) | 64 (≈ 71.7 µM) | 16 (≈ 17.9 µM) | ≤ 0.25 | > 256 | > 256 | > 256 | 128 (≈ 143 µM) | 128 (≈ 143 µM) | 128 (≈ 143 µM) | >512 |  |  | viability at 24 h [8]: 60%
3 | CCCc1ccc(-n2cc(COC[C@@H]3CN(C)C[C@@H](C)[C@@H](O)[C@H](C)C[C@@](C)(OC)[C@H](O[C@@H]4O[C@H](C)C[C@H](N(C)C)[C@H]4O)[C@@H](C)[C@H](O[C@H]4C[C@@](C)(OC)[C@@H](O)[C@H](C)O4)[C@@H](C)C(=O)O3)nn2)cc1 | 4 (≈ 4.28 µM) | 4 (≈ 4.28 µM) | 64 (≈ 68.5 µM) | > 128 | 1 (≈ 1.07 µM) | 32 (≈ 34.3 µM) | 16 (≈ 17.1 µM) | 16 (≈ 17.1 µM) | 8 (≈ 8.56 µM) | 32 (≈ 34.3 µM) |  |  | 64 (≈ 68.5 µM) | 8 | Ratio (Staphylococcus aureus [11]): 8 - 16; Ratio (Streptococcus pneumoniae [12]): 8 - 16; Ratio (Streptococcus pyogenes [13]): 8 - 16; Ratio (Staphylococcus aureus [14]): 8 - 16; Ratio (Streptococcus pneumoniae [15]): 8 - 16
4 | CCCCc1ccc(-c2cn(C[C@@H]3CN(C)C[C@@H](C)[C@@H](O)[C@H](C)C[C@@](C)(OC)[C@H](O[C@@H]4O[C@H](C)C[C@H](N(C)C)[C@H]4O)[C@@H](C)[C@H](O[C@H]4C[C@@](C)(OC)[C@@H](O)[C@H](C)O4)[C@@H](C)C(=O)O3)nn2)cc1 | 8 (≈ 8.71 µM) | 8 (≈ 8.71 µM) | > 128 | > 128 | 32 (≈ 34.8 µM) | 8 (≈ 8.71 µM) | 8 (≈ 8.71 µM) | 64 (≈ 69.7 µM) | 8 (≈ 8.71 µM) | 8 (≈ 8.71 µM) |  |  | 64 (≈ 69.7 µM) | 8 | Activity (Streptococcus pneumoniae [18]): Active; Activity (Streptococcus pneumoniae [19]): Active; Activity (Streptococcus pneumoniae [20]): Dose-dependent effect
5 | CO[C@]1(C)C[C@@H](C)[C@H](O)[C@H](C)CN(C)C[C@@H](COCc2cn(-c3ccc(C(C)C)cc3)nn2)OC(=O)[C@H](C)[C@@H](O[C@H]2C[C@@](C)(OC)[C@@H](O)[C@H](C)O2)[C@H](C)[C@H]1O[C@@H]1O[C@H](C)C[C@H](N(C)C)[C@H]1O | 4 (≈ 4.28 µM) | 4 (≈ 4.28 µM) | 64 (≈ 68.5 µM) | 128 (≈ 137 µM) | 1 (≈ 1.07 µM) | 32 (≈ 34.3 µM) | 32 (≈ 34.3 µM) | 16 (≈ 17.1 µM) | 16 (≈ 17.1 µM) | 16 (≈ 17.1 µM) |  |  |  |  | Ratio (Staphylococcus aureus [11]): 8 - 16; Ratio (Streptococcus pneumoniae [12]): 8 - 16; Ratio (Streptococcus pyogenes [13]): 8 - 16; Ratio (Staphylococcus aureus [14]): 8 - 16; Ratio (Streptococcus pneumoniae [15]): 8 - 16
6 | CC[C@H]1OC(=O)[C@H](C)[C@@H](O[C@H]2C[C@@](C)(OC)[C@@H](O)[C@H](C)O2)[C@H](C)[C@@H](O[C@@H]2O[C@H](C)C[C@H](N(C)C)[C@H]2O)[C@](C)(OC)C[C@@H](C)C(=O)[C@H](C)[C@@H](O)[C@]1(C)O [CLARITHROMYCIN] | ≤ 0.25 | ≤ 0.03 | 128 (≈ 171 µM) | 32 (≈ 42.8 µM) | ≤ 0.25 | > 256 | > 256 | > 256 | 128 (≈ 171 µM) | 256 (≈ 342 µM) | 128 (≈ 171 µM) | >512 | 128 (≈ 171 µM) | 1 | 
7 | CO[C@]1(C)C[C@@H](C)[C@H](O)[C@H](C)CN(C)C[C@H](COCc2cn(-c3ccccn3)nn2)OC(=O)[C@H](C)[C@@H](O[C@H]2C[C@@](C)(OC)[C@@H](O)[C@H](C)O2)[C@H](C)[C@H]1O[C@@H]1O[C@H](C)C[C@H](N(C)C)[C@H]1O | ≤ 0.25 | 0.5 (≈ 0.56 µM) | 64 (≈ 71.7 µM) | 16 (≈ 17.9 µM) | ≤ 0.25 | > 256 | > 256 | > 256 | 128 (≈ 143 µM) | 128 (≈ 143 µM) | > 128 | >512 |  |  | Activity (MCF7): Non-Toxic
